Four molecules from ChEMBL document CHEMBL4024783, “Alkylated Piperazines and Piperazine-Azole Hybrids as Antifungal Agents” (J Med Chem, 2018) can be followed below.

Data set [1] deals with Candida albicans. Nature of the data set: Antifungal activity against itraconazole and fluconazole resistant Candida albicans ATCC MYA-1003 after 48 hrs by broth dilution method. Format: functional. Conditions: Candida albicans, ATCC MYA-1003, 48 h. The gist of the method: (§1)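 CLSI M27-A3 broth microdilution with minor modifications. Overnight YPD culture grown at 35 °C, 200 rpm, adjusted to OD600 0.12, diluted in RPMI 1640 buffered to pH 7.0 with 0.165 M MOPS to a final 1–2 × 10^3 CFU/mL. Test compounds at 0.015–31.3 µg/mL, 48 h at 35 °C, DMSO <1.25%. […] Triplicate.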

Another data set concerns Pichia kudriavzevii. Nature of the data set: Antifungal activity against Candida krusei ATCC 6258 after 48 hrs by broth dilution method. Format: functional. Conditions: for MIC: Pichia kudriavzevii, ATCC 6258, 48 h. In outline:
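Yeasts tested per CLSI M27-A3 with minor changes. An overnight YPD culture (35 °C, 200 rpm) was adjusted to OD600 0.12 and diluted in MOPS-buffered RPMI 1640 (pH 7.0) to a final 1–2 × 10^3 CFU/mL. Compounds 0.015–31.3 µg/mL, DMSO <1.25%.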
In general terms: In broth dilution the organism is exposed to a series of concentrations in liquid medium.

A short description of data set [2]: Aqueous solubility of the compound. The data set is classed as physicochemical. Conditions: buffer.
The test system of another data set is Aspergillus nidulans. Nature of the data set: Antifungal activity against Aspergillus nidulans ATCC 38163 after 48 hrs by broth dilution method. The data set is classed as functional. The settings on record: Aspergillus nidulans, ATCC 38163, 48 h. In outline: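 A. nidulans run per CLSI M38-A2. PDA spores were filtered through glass wool and counted by hemocytometer. Test range 0.03–31.3 µg/mL in MOPS-buffered RPMI 1640 (pH 7.0), final 5 × 10^5 CFU/mL.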

In the next data set the test system is Nakaseomyces glabratus. In words: Antifungal activity against Candida glabrata ATCC 2001 after 48 hrs by broth dilution method. Format: functional, CBS 138. The settings on record: for MIC: Nakaseomyces glabratus, CBS 138, 48 h.
Data set [3] deals with Candida albicans. In words: Antifungal activity against itraconazole and fluconazole susceptible Candida albicans ATCC MYA-2876 after 48 hrs by broth dilution method. The settings on record: for MIC: Candida albicans, ATCC MYA-2876, 48 h. Format: functional.
Data set [4] deals with Candida albicans. Nature of the data set: Antifungal activity against itraconazole and fluconazole resistant Candida albicans ATCC 90819 after 48 hrs by broth dilution method. Format: functional. The settings on record: for MIC: Candida albicans, ATCC 90819, 48 h. The gist of the method: as §1
In the next data set the test system is Candida parapsilosis. In words: Antifungal activity against Candida parapsilosis ATCC 22019 after 48 hrs by broth dilution method. The data set is classed as functional. The settings on record: for MIC: Lodderomyces parapsilosis, ATCC 22019, 48 h.
Data set [5] concerns Candida albicans. Nature of the data set: Antifungal activity against itraconazole and fluconazole susceptible Candida albicans ATCC MYA-2310 after 48 hrs by broth dilution method. The data set is classed as functional. The settings on record: for MIC: Candida albicans, ATCC MYA-2310, 48 h.
A further data set relates to Aspergillus terreus. Nature of the data set: Antifungal activity against Aspergillus terreus ATCC MYA-3633 after 48 hrs by broth dilution method. Format: functional. Conditions: Aspergillus terreus, ATCC MYA-3633, 48 h. The gist of the method: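 Molds tested per CLSI M38-A2. Spores were harvested from sporulating PDA cultures by filtering through glass wool and counted on a hemocytometer. Serial dilutions (0.03–31.3 µg/mL) were made in RPMI 1640 buffered to pH 7.0 with 0.165 M MOPS, final inoculum 5 × 10^5 CFU/mL.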

Data set [6] in a line: Solubility of the compound in DMSO. Format: physicochemical.
Data set [7] has as its system Candida albicans. Nature of the data set: Antifungal activity against Candida albicans ATCC 10231 after 48 hrs by broth dilution method. The data set is classed as functional. The settings on record: ATCC 10231, 48 h.
Data set [8] has as its system Candida albicans. In words: Antifungal activity against itraconazole and fluconazole resistant Candida albicans ATCC MYA-1237 after 48 hrs by broth dilution method. Format: functional. Conditions: Candida albicans, ATCC MYA-1237, 48 h. In outline:
as §1

The subject of data set [9] is Candida albicans. Nature of the data set: Antifungal activity against Candida albicans ATCC 64124 after 48 hrs by broth dilution method. Format: functional. Conditions: for MIC: Candida albicans, ATCC 64124, 48 h. The gist of the method:
as §1

Another data set has as its system Aspergillus flavus. In words: Antifungal activity against Aspergillus flavus ATCC MYA-3631 after 48 hrs by broth dilution method. The settings on record: ATCC MYA-3631, 48 h. Format: functional.
For data set [10], the system named is Candida albicans. Nature of the data set: Inhibition of 14alpha-demethylase in Candida albicans ATCC 10231 assessed as ergosterol levels at […] by GC-MS analysis. More on the design: scale not given: the % may be the effect or the level left.
Data set [11] concerns Candida albicans. In words: Inhibition of 14alpha-demethylase in Candida albicans ATCC 10231 assessed as 14alpha-methyl ergosta-8,24(28)-dien-3beta,6alpha-diol levels at […] by GC-MS analysis. More on the design: scale not given: the % may be the effect or the level left.
The subject of data set [12] is Candida albicans. In words: Antifungal activity against Candida albicans ATCC 10231 at 7.8 ug/mL incubated for 1 hr by propidium iodide staining-based fluorescence microscopic method. The data set is classed as functional. The gist of the method:
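C. albicans ATCC 10231 grown overnight in YPD broth at 35 °C with shaking at 200 rpm, then transferred to RPMI 1640. Cells were exposed to drug and stained with propidium iodide, which enters only cells with compromised membranes. Uptake was judged by fluorescence microscopy against an untreated control.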

The structures appear in SMILES notation. Values after ≈ are worked out from the molar mass of the structure shown. Active and inactive are the calls of the source.

The term MIC denotes the smallest concentration in the dilution series that meets the test's criterion for growth inhibition.

In the case of `CCCCCCCCCCCCCN1CCN(CC(O)(Cn2cncn2)c2ccc(F)cc2F)CC1` (stereo not drawn), the MIC in the data set on Candida albicans [1] was determined as 7.7 µM (≈ 3.89 µg/mL); against Pichia kudriavzevii, 1.9 µM (≈ 0.961 µg/mL); in the data set with Aspergillus nidulans, 1.9 µM (≈ 0.961 µg/mL); in the data set on Nakaseomyces glabratus, 1.9 µM (≈ 0.961 µg/mL); against Candida albicans [3], 3.9 µM (≈ 1.97 µg/mL); in the data set with Candida albicans [4], 3.9 µM (≈ 1.97 µg/mL). Moreover, the minimum inhibitory concentration (MIC) is less than 0.47 µM in the data set with Candida parapsilosis; 7.7 µM (≈ 3.89 µg/mL) with Candida albicans [5]; 1.9 µM (≈ 0.961 µg/mL) in the data set with Aspergillus terreus; 3.9 µM (≈ 1.97 µg/mL) against Candida albicans [7]; 7.7 µM (≈ 3.89 µg/mL) with Candida albicans [8]; 15.4 µM (≈ 7.79 µg/mL) against Candida albicans [9]. The molecule further gave an MIC against Aspergillus flavus of 1.9 µM (≈ 0.961 µg/mL). In addition, the solubility entry in [2] and in data set [6] was “Soluble” each time.

For the molecule `CC[C@H](C)C[C@H](C)CCCCCCCCC(=O)N[C@H]1C[C@@H](O)[C@@H](NCCN)NC(=O)[C@@H]2[C@@H](O)CCN2C(=O)[C@H]([C@H](O)CCN)NC(=O)[C@H]([C@H](O)[C@@H](O)c2ccc(O)cc2)NC(=O)[C@@H]2C[C@@H](O)CN2C(=O)[C@H]([C@@H](C)O)NC1=O` [CASPOFUNGIN], the minimum inhibitory concentration (MIC) against Candida albicans [1] was 0.4 µM (≈ 0.437 µg/mL); in the data set with Pichia kudriavzevii, 0.4 µM (≈ 0.437 µg/mL); with Aspergillus nidulans it was greater than 25.8 µM; in the data set on Nakaseomyces glabratus, 0.05 µM (≈ 0.0547 µg/mL); against Candida albicans [3], 0.05 µM (≈ 0.0547 µg/mL); in the data set with Candida albicans [4], 0.1 µM (≈ 0.109 µg/mL). The minimal inhibitory concentration (MIC) in the data set on Candida parapsilosis was 1.6 µM (≈ 1.75 µg/mL); with Candida albicans [5], 0.1 µM (≈ 0.109 µg/mL); in the data set on Aspergillus terreus it was greater than 25.8 µM; in the data set with Candida albicans [7], 0.8 µM (≈ 0.875 µg/mL); against Candida albicans [8], 0.2 µM (≈ 0.219 µg/mL); against Candida albicans [9], 0.2 µM (≈ 0.219 µg/mL). This molecule also displayed an MIC in the data set with Aspergillus flavus greater than 25.8 µM.

Take `OC(Cn1cncn1)(Cn1cncn1)c1ccc(F)cc1F` [FLUCONAZOLE]: the “MIC=<50” value was greater than 102.2 µM with Pichia kudriavzevii; greater than 102.2 µM against Nakaseomyces glabratus; 50.9 µM (≈ 15.6 µg/mL) in the data set on Candida albicans [3]; greater than 408.1 µM in the data set on Candida albicans [4]; 6.4 µM (≈ 1.96 µg/mL) against Candida parapsilosis; greater than 408.1 µM with Candida albicans [5]. In addition, the “MIC=<50” value against Candida albicans [9] was greater than 408.1 µM. The solubility result in data set [2] and in data set [6] was “Soluble” in each case. The figures for the Activity in the data set on Candida albicans [10] and in the data set with Candida albicans [11] were 95.9% and 4.1%, respectively. In addition, in the data set with Candida albicans [12], the outcome was inactive.

For `CN1CCNCC1` [METHYLPIPERAZINE], the minimal inhibitory concentration (MIC) in the data set on Candida albicans [1], with Pichia kudriavzevii, against Aspergillus nidulans, against Nakaseomyces glabratus, against Candida albicans [3] and with Candida albicans [4] was greater than 312 µM throughout. Further, the MIC against Candida parapsilosis, with Candida albicans [5], against Aspergillus terreus, in the data set on Candida albicans [7], against Candida albicans [8] and with Candida albicans [9] was greater than 312 µM throughout. For the same molecule, the MIC in the data set on Aspergillus flavus was greater than 312 µM.
